Consider 4 compounds from ChEMBL document CHEMBL3085771, “Azetidinone-retinoid hybrids: synthesis and differentiative effects” (Eur J Med Chem, 2013).

Calls of active or inactive are those of the source. The calls are words filed in the database; no cut-off is given here.

Experiment [1] has as its system SH-SY5Y. In words: Cytotoxicity against human SH-SY5Y cells assessed as doubling time at 10 uM after 24 to 96 hrs by trypan blue exclusion assay (reference value: 34.9 hrs). It is filed as functional, cell-based.
A short description of experiment [2]: Cytotoxicity against human SH-SY5Y cells after 24 hrs by MTT assay.
For experiment [3], the system named is SH-SY5Y. The experiment in a line: Induction of cell differentiation in human SH-SY5Y cells assessed as neural-like differentiation at 10 uM after 6 days using beta3-tubulin and NF200 staining by microscopic analysis. It counts as functional, cell-based. The procedure, abridged:
(§1)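 SH-SY5Y grown on BME-coated glass coverslips at 1×10⁴ cells/cm², treated from 24 h for 6 days, medium changed every 48 h. Controls were untreated cells and RA 10 microM. Cells fixed in 4% PFA, immunostained overnight at 4 °C for βIII-tubulin and NF200, and counterstained with Hoechst. Imaged at 20×; immunoreactive area normalized to cell number, mean ± SD.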

A short description of experiment [4]: Cytotoxicity against human SH-SY5Y cells assessed as doubling time at 10 uM after 24 to 72 hrs by trypan blue exclusion assay (reference value: 34.9 hrs). It counts as functional.
The test system of experiment [5] is SH-SY5Y. In words: Cytotoxicity against human SH-SY5Y cells at 10 uM after 72 to 96 hrs by MTT assay. It is filed as functional, cell-based. (Formazan colour is commonly taken as a measure of viable cells.)
Experiment [6] deals with SH-SY5Y. In words: Cytotoxicity against human SH-SY5Y cells at 10 uM after 48 hrs by MTT assay. It is filed as functional, cell-based.
In experiment [7] the test system is SH-SY5Y. In words: Cytotoxicity against human SH-SY5Y cells assessed as doubling time at 7.5 uM after 24 to 96 hrs by trypan blue exclusion assay (reference value: 34.9 hrs). It counts as functional, cell-based.
Experiment [8] in a line: Cytotoxicity against human SH-SY5Y cells assessed as doubling time at 7.5 uM after 24 to 72 hrs by trypan blue exclusion assay (reference value: 34.9 hrs). It is filed as functional.
Experiment [9] has as its system SH-SY5Y. In words: Cytotoxicity against human SH-SY5Y cells at 7.5 uM after 72 to 96 hrs by MTT assay. It is filed as functional, cell-based.
The subject of experiment [10] is SH-SY5Y. In words: Induction of cell differentiation in human SH-SY5Y cells assessed as neural-like differentiation at 7.5 uM after 6 days using beta3-tubulin and NF200 staining by microscopic analysis. It is filed as functional, cell-based. The procedure, abridged: as §1

For `CC1=C(/C=C/C(C)=C\CNC(=O)/C=C2/CC(=O)N2)C(C)(C)CCC1`, the result with SH-SY5Y [1] was inactive. Moreover, half-maximal inhibition in experiment [2] (IC50) required 35 µM. In addition, the outcome in the experiment with SH-SY5Y [3], in the experiment with SH-SY5Y [5] and in the experiment with SH-SY5Y [6] was Active. For the same compound, the Time in experiment [4] turned out to be 51.25 h.

`CSN1C(=O)CC1CC/C=C/C(=O)Nc1ccccc1` (stereo not drawn): in experiment [2], the IC50 – broadly, the concentration that gives 50% inhibition – was found to be 10 µM. In addition, the result with SH-SY5Y [7] and in the experiment with SH-SY5Y [10] was inactive. In addition, in experiment [8], the Time is 39 h. For the same compound, the outcome with SH-SY5Y [9] was Active.

In the case of `CC1=C(/C=C/C(C)=C/C=C/C(C)=C/C(=O)O)C(C)(C)CCC1`, in the experiment on SH-SY5Y [3], the result was Active.

On to `CC1=C(/C=C/C(C)=C/CNC(=O)/C=C2/CC(=O)N2)C(C)(C)CCC1`, for which the outcome with SH-SY5Y [1] was inactive. Besides, half-maximal inhibition in [2] (IC50) was put at 38 µM. Moreover, the result in the experiment on SH-SY5Y [3], in the experiment on SH-SY5Y [5] and with SH-SY5Y [6] was Active. The Time in experiment [4] was 39.78 h.
